Experimental data published in ChEMBL document CHEMBL1122833, “Potential antitumor agents. 44. Synthesis and antitumor activity of new classes of diacridines: importance of linker chain rigidity for DNA binding kinetics and biological activity” (J Med Chem, 1985).

Assays:
[1] = test system: P388; experiment: (§1) The % increase in lifespan of treated animals over that of control group of animals injected with tumor alone; format: functional, Mus musculus
[2] = test system: P388; experiment: (§2) Highest nontoxic optimal dose administered intraperitoneally after inoculation of P388 leukemia cells; format: functional, Mus musculus
Method in brief: (§3)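 Mice were inoculated with 10^6 P388 leukemia cells. Drug was given intraperitoneally in 30% v/v EtOH/water on days 1, 5 and 9 after inoculation. OD is the highest nontoxic dose in mg/kg per day.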

[3] = Lipophilicity (Rm); format: physicochemical; conditions: chromatographic, drug cations at pH 1-2
[4] = test system: L1210; experiment: In vitro inhibitory dose that reduces L1210 cell line by 50% when added for a period of 70h; format: functional; conditions: Mus musculus, L1210, 70 h; read-out: ID50 (the source's name)
Method in brief: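 L1210 cultures were exposed to drug for 70 h, and cells were then counted. IC50 is the drug concentration (nM) that reduces cell numbers to 50% of untreated controls.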

[5] = test system: P388; experiment: as §2; format: functional, Mus musculus; method in brief: as §3; remark: listed apart in the source
[6] = Chromatographic measure of drug lipophilicity determined for drug cations was evaluated; format: physicochemical
[7] = test system: P388; experiment: as §1; format: functional, Mus musculus; remark: listed apart in the source

c1ccc2c(NCCNCCNCCNc3c4ccccc4nc4ccccc34)c3ccccc3nc2c1
ILS [1]: <20%
OD [2]: 10 mg/kg
Rm [3]: -0.9
IC50 [4]: 2900 nM

O=C(CNc1c2ccccc2nc2ccccc12)NCCNc1c2ccccc2nc2ccccc12
ILS [1]: <20%
OD [2]: 50 mg/kg
Rm [3]: -0.41
IC50 [4]: > 4000 nM

c1ccc2c(NCCCCCNc3c4ccccc4nc4ccccc34)c3ccccc3nc2c1
ILS [1]: <20%
OD [2]: 20 mg/kg
Rm [3]: 0.02
IC50 [4]: 3700 nM

Cn1nc(C(=O)NCCNc2c3ccccc3nc3ccccc23)cc1C(=O)NCCNc1c2ccccc2nc2ccccc12
ILS [1]: 46%
OD [2]: 20 mg/kg
Rm [3]: -0.3
IC50 [4]: 13 nM

c1ccc2c(NCCCNCCCNc3c4ccccc4nc4ccccc34)c3ccccc3nc2c1
ILS [1]: <20%
OD [2]: 5 mg/kg
Rm [3]: -0.53
IC50 [4]: 480 nM

c1ccc2c(NCCCCCCCCCCNc3c4ccccc4nc4ccccc34)c3ccccc3nc2c1
ILS [1]: <20%
OD [2]: 5.9 mg/kg
Rm [3]: 0.45
IC50 [4]: 280 nM

c1ccc2c(NCCCN3CCN(CCCNc4c5ccccc5nc5ccccc45)CC3)c3ccccc3nc2c1
ILS [1]: <20%
OD [2]: 3 mg/kg
Rm [3]: -0.72
OD [5]: 3 mg/kg
Rm [6]: -0.72
ILS [7]: <20%

O=C(CCCNc1c2ccccc2nc2ccccc12)NCCNc1c2ccccc2nc2ccccc12
ILS [1]: <20%
OD [2]: 50 mg/kg
Rm [3]: -0.19
IC50 [4]: > 3500 nM

O=C(CCNc1c2ccccc2nc2ccccc12)NCCCNc1c2ccccc2nc2ccccc12
ILS [1]: <20%
OD [2]: 15 mg/kg
Rm [3]: -0.28
IC50 [4]: > 3500 nM

c1ccc2c(NCCCCCCCCCNc3c4ccccc4nc4ccccc34)c3ccccc3nc2c1
ILS [1]: <20%
OD [2]: 5.9 mg/kg
Rm [3]: 0.4
IC50 [4]: 160 nM

O=C(CCCNc1c2ccccc2nc2ccccc12)NCCCNc1c2ccccc2nc2ccccc12
ILS [1]: <20%
OD [2]: 50 mg/kg
Rm [3]: -0.12
IC50 [4]: > 3500 nM

Cn1nc(C(=O)NCCCNc2c3ccccc3nc3ccccc23)cc1C(=O)NCCCNc1c2ccccc2nc2ccccc12
ILS [1]: 65%
OD [2]: 20 mg/kg
Rm [3]: 0
IC50 [4]: 55 nM

c1ccc2c(NCCCCNc3c4ccccc4nc4ccccc34)c3ccccc3nc2c1
ILS [1]: <20%
OD [2]: 30 mg/kg
Rm [3]: -0.21
IC50 [4]: 10800 nM

CN(CCCNc1c2ccccc2nc2ccccc12)CCCNc1c2ccccc2nc2ccccc12
ILS [1]: <20%
OD [2]: 10 mg/kg
Rm [3]: -0.65
IC50 [4]: 780 nM

c1ccc2c(NCCCCCCCNc3c4ccccc4nc4ccccc34)c3ccccc3nc2c1
ILS [1]: <20%
OD [2]: 8.9 mg/kg
Rm [3]: 0.21
IC50 [4]: 50 nM

O=C(CNc1c2ccccc2nc2ccccc12)NCCCNc1c2ccccc2nc2ccccc12
ILS [1]: <20%
OD [2]: 50 mg/kg
Rm [3]: -0.24
IC50 [4]: > 3500 nM

Cn1nc(C(=O)NCCCCNc2c3ccccc3nc3ccccc23)cc1C(=O)NCCCCNc1c2ccccc2nc2ccccc12
ILS [1]: 26%
OD [2]: 8.9 mg/kg
Rm [3]: 0.11
IC50 [4]: 24 nM

c1ccc2c(NCCCNCCNCCCNc3c4ccccc4nc4ccccc34)c3ccccc3nc2c1
ILS [1]: <20%
OD [2]: 10 mg/kg
Rm [3]: -0.86
IC50 [4]: 560 nM

O=C(CCNc1c2ccccc2nc2ccccc12)NCCNc1c2ccccc2nc2ccccc12
ILS [1]: <20%
OD [2]: 50 mg/kg
Rm [3]: -0.43
IC50 [4]: > 3500 nM

c1ccc2c(NCCN3CCN(CCNc4c5ccccc5nc5ccccc45)CC3)c3ccccc3nc2c1
ILS [1]: <20%
OD [2]: 3 mg/kg
Rm [3]: -0.77
IC50 [4]: 78 nM

Nc1c2ccccc2nc2ccccc12 [AMINACRINE]
ILS [1]: <20%
OD [2]: 20 mg/kg
Rm [3]: -0.08
IC50 [4]: 1900 nM

c1ccc2c(NCCCCNCCCNc3c4ccccc4nc4ccccc34)c3ccccc3nc2c1
ILS [1]: <20%
OD [2]: 10 mg/kg
Rm [3]: -0.39
IC50 [4]: 29 nM

c1ccc2c(NCCCCCCNc3c4ccccc4nc4ccccc34)c3ccccc3nc2c1
ILS [1]: <20%
OD [2]: 13.3 mg/kg
Rm [3]: 0.15
IC50 [4]: 110 nM

c1ccc2c(NCCCCCCCCNc3c4ccccc4nc4ccccc34)c3ccccc3nc2c1
ILS [1]: <20%
OD [2]: 8.9 mg/kg
Rm [3]: 0.28
IC50 [4]: 170 nM
